We go through twelve compounds from ChEMBL document CHEMBL1121392, “Synthesis and antiarrhythmic properties of some 5-benzamido-2-methyl-trans-decahydroisoquinolines” (J Med Chem, 1980).

Data set [1] can be described thus: Compound was evaluated for acute toxicity (24 h) in female roswell park white mice given intraperitoneally. The format is organism-based. The note with it: mouse, in vivo, ip. Put shortly: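 Female Roswell Park (ICR) mice, about 15–25 g, dosed intraperitoneally in groups of at least ten. At least three dose levels were spaced logarithmically at intervals of 0.1 or less. Deaths were scored at 24 h.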

Data set [2] in a line: Ratio of lethal dose to that of effective dose in mice. It is filed as ADME, organism-based. The note with it: mouse, in vivo.
For data set [3], the species on record is Mus musculus. Kind of data set: Antiarrhythmic potency in female roswell park white mice using chloroform-induced ventricular fibrillation assay. The note with it: Heart. The format is functional.

`Cc1ccc(C(=O)NC2CCCC3CN(C)CCC32)cc1` (stereo not given) gave an LD50 at 24 h in data set [1] of 803 µmol/kg. The therapeutic index (LD50/ED50) in data set [2] amounted to 7.3. In data set [3], this compound returned an ED50 of 110 µmol/kg.

In data set [1], `CN1CCC2C(CCCC2NC(=O)c2ccc(C(F)(F)F)cc2)C1` (stereo not given) registered an LD50 at 24 h of 661 µmol/kg. Besides, in data set [2], the therapeutic index (LD50/ED50) came out at 13.6. This compound had an ED50 in data set [3] of 48 µmol/kg.

Take `COc1ccc(C(=O)NC2CCCC3CN(C)CCC32)cc1` (stereo not given): in data set [1], the LD50 at 24 h came out at 1140 µmol/kg. Moreover, in data set [2], the therapeutic index (LD50/ED50) worked out at 10.4. The same compound showed an ED50 in data set [3] of 109 µmol/kg.

Regarding `CN1CCC2C(CCCC2NC(=O)c2ccc(F)cc2)C1` (stereo not given), the LD50 at 24 h in data set [1] came to 992 µmol/kg. Moreover, in data set [2], the therapeutic index (LD50/ED50) came out at 9. In addition, the ED50 in data set [3] turned out to be 110 µmol/kg.

In data set [1], `CN1CCC2C(CCCC2NC(=O)c2ccc(Cl)cc2)C1` (stereo not given) returned an LD50 at 24 h of 929 µmol/kg. For the same compound, the therapeutic index (LD50/ED50) in data set [2] worked out at 19. The compound also registered an ED50 in data set [3] of 49 µmol/kg.

With `CN1CCC2C(CCCC2NC(=O)c2ccc(Cl)c(Cl)c2)C1` (stereo not given), the LD50 at 24 h in data set [1] worked out at 630 µmol/kg. In data set [2], the therapeutic index (LD50/ED50) turned out to be 19.6. Moreover, in data set [3], the ED50 stood at 32 µmol/kg.

As to `CN1CCC2C(CCCC2NC(=O)c2cccc(Cl)c2)C1` (stereo not given), the LD50 at 24 h in data set [1] came to 613 µmol/kg. In data set [2], the therapeutic index (LD50/ED50) stood at 8.36. For the same compound, the ED50 in data set [3] turned out to be 73 µmol/kg.

`CN1CCC2C(CCCC2NC(=O)c2ccccc2)C1` (stereo not given): the LD50 at 24 h in data set [1] turned out to be 866 µmol/kg. Further, in data set [2], the therapeutic index (LD50/ED50) amounted to 8.58. The compound further came in with an ED50 in data set [3] of 101 µmol/kg.

In turn, `CN1CCC2C(CCCC2NC(=O)c2ccc([N+](=O)[O-])cc2)C1` (stereo not given) had an LD50 at 24 h in data set [1] of 1100 µmol/kg. Further, in data set [2], the therapeutic index (LD50/ED50) was found to be 11.7. This compound also gave an ED50 in data set [3] of 95 µmol/kg.

The compound `CN1CCC2C(CCCC2NC(=O)c2ccc(Cl)cc2Cl)C1` (stereo not given) displayed a median lethal dose (LD50) at 24 h in data set [1] of 624 µmol/kg. The therapeutic index (LD50/ED50) in data set [2] came out at 7.1. Moreover, the median effective dose (ED50) in data set [3] turned out to be 88 µmol/kg.

Compound `COc1cc(C(=O)NC2CCCC3CN(C)CCC32)cc(OC)c1OC` (stereo not given) yielded an LD50 at 24 h in data set [1] of 610 µmol/kg. Moreover, in data set [2], the therapeutic index (LD50/ED50) was 24. The compound further returned an ED50 in data set [3] of 25 µmol/kg.

In the case of `C=C[C@H]1CN2CC[C@H]1C[C@@H]2[C@@H](O)c1ccnc2ccc(OC)cc12` [QUINIDINE], the LD50 at 24 h in data set [1] was 524 µmol/kg. The 50% effect level in data set [3] (ED50) was put at a dose of 122 µmol/kg.

A word on the LD50: it is the dose expected to kill half of the subjects tested. Read a high LD50 as lower toxicity. The term ED50 denotes the dose at which the effect has come halfway, by size or by number of responders.
